ChEMBL document CHEMBL1255424, “Antistaphylococcal activity of ACHN-490 tested alone and in combination with other agents by time-kill assay” (2010)

Assays:
Type in all cases: functional
Staphylococcus aureus [1] = experiment: Antibacterial activity against vancomycin-intermediate Staphylococcus aureus after 24 hrs by modified broth macrodilution method
Summary of the method: (§1)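 MIC read after 24 h incubation by modified broth macrodilution, validated per CLSI recommendations, against recent clinical MRSA isolates (hospital- and community-acquired, hVISA, VISA, VRSA). Daptomycin tests ran in Mueller-Hinton broth with added calcium.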

Staphylococcus aureus [2] = experiment: Antibacterial activity against vancomycin-intermediate Staphylococcus aureus isolate 1016 after 24 hrs by modified broth macrodilution method; conditions: isolate 1016, 24 h; summary of the method: as §1
Staphylococcus aureus [3] = experiment: Antibacterial activity against vancomycin-intermediate Staphylococcus aureus isolate 1006 after 24 hrs by modified broth macrodilution method; conditions: isolate 1006, 24 h; summary of the method: as §1

Measured: MIC

CC(=O)NC[C@H]1CN(c2ccc(N3CCOCC3)c(F)c2)C(=O)O1 [LINEZOLID]
1 µg/mL: Staphylococcus aureus [1] | Staphylococcus aureus [2] | Staphylococcus aureus [3]
